The values below come from ChEMBL document CHEMBL1649518, “Safety and outcomes of open-label deferasirox iron chelation therapy for mucormycosis” (Antimicrob Agents Chemother, 2009).

Common to all, as to assay type: organism-based
Holding throughout (set-up): route oral
What all share (settings): in vivo, 336 h

Data set [1] has as its system Homo sapiens. Kind of data set: Toxicity in patient with mucormycosis assessed as aspartate transaminase level at 5 to 20 mg/kg/day, po for 14 days (reference value: 27 U/l). Summed up: (§1)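 Open-label deferasirox given to patients with mucormycosis. One patient with coexisting hepatic disease received 5 mg/kg of body weight/day for 20 days. Laboratory values were reported as medians (interquartile range) at diagnosis, at start of deferasirox, at end of deferasirox, and at a final time point.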

For data set [2], the system named is Homo sapiens. In words: Toxicity in patient with mucormycosis assessed as blood urea nitrogen level at 5 to 20 mg/kg/day, po for 14 days (reference value: 34 mg/dl). The gist of the method: as §1
Data set [3] has as its system Homo sapiens. In words: Toxicity in patient with mucormycosis assessed as WBC count at 5 to 20 mg/kg/day, po for 14 days (reference value: 8.1/uL). The gist of the method: as §1
For data set [4], the system named is Homo sapiens. Kind of data set: Toxicity in patient with mucormycosis assessed as creatinine level at 5 to 20 mg/kg/day, po for 14 days (reference value: 1.6 mg/dl). Summed up:
as §1

The subject of data set [5] is Homo sapiens. In words: Toxicity in patient with mucormycosis assessed as hemoglobin level at 5 to 20 mg/kg/day, po for 14 days (reference value: 9 mg/dl). The gist of the method:
as §1

The subject of data set [6] is Homo sapiens. In words: Toxicity in patient with mucormycosis assessed as alkaline phosphatase level at 5 to 20 mg/kg/day, po for 14 days (reference value: 126 U/l). The gist of the method:
as §1

In data set [7] the test system is Homo sapiens. In words: Toxicity in patient with mucormycosis assessed as alanine transaminase level at 5 to 20 mg/kg/day, po for 14 days (reference value: 21 U/l). Summed up:
as §1

Data set [8] concerns Homo sapiens. In words: Toxicity in patient with mucormycosis assessed as absolute neutrophil count at 5 to 20 mg/kg/day, po for 14 days (reference value: 5.2/uL). The gist of the method:
as §1

In data set [9] the test system is Homo sapiens. Kind of data set: Toxicity in patient with mucormycosis assessed as glucose level at 5 to 20 mg/kg/day, po for 14 days (reference value: 131 mg/dl). Summed up: as §1
For data set [10], the system named is Homo sapiens. In words: Toxicity in patient with mucormycosis assessed as platelet count at 5 to 20 mg/kg/day, po for 14 days (reference value: 217/uL). The gist of the method: as §1
For data set [11], the system named is Homo sapiens. Kind of data set: Toxicity in patient with mucormycosis assessed as total bilirubin level at 5 to 20 mg/kg/day, po for 14 days (reference value: 0.8 mg/dl). The gist of the method: as §1

As to `O=C(O)c1ccc(-n2nc(-c3ccccc3O)nc2-c2ccccc2O)cc1` [DEFERASIROX], the Activity is 28 U/L in the data set with Homo sapiens [1]; 43 mg/dL in the data set on Homo sapiens [2]; 10.8 10^3 cells/µL in the data set with Homo sapiens [3]; 1.9 mg/dL in the data set with Homo sapiens [4]; 9 g/dL in the data set on Homo sapiens [5]; 314 U/L with Homo sapiens [6]. Further, the Activity in the data set on Homo sapiens [7] is 49 U/L; in the data set on Homo sapiens [8], 5.4 10^3 cells/µL; with Homo sapiens [9], 104 mg/dL; in the data set with Homo sapiens [10] it was 199 10^3 cells/µL; in the data set with Homo sapiens [11], 0.6 mg/dL.
